Data from ChEMBL document CHEMBL3739379, “Anti-Candida activity and cytotoxicity of a large library of new N-substituted-1,3-thiazolidin-4-one derivatives” (Eur J Med Chem, 2016).
Values after ≈ are worked out from the molar mass of the structure shown.

Legend:
Type in all cases: functional
[Candida] sake = Antifungal activity against Candida sake clinical isolate after 24 hrs by sabouraud dextrose broth based microdilution method; details: Fermentozyma sake
Procedure, shortened: (§1)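 Clinical isolates identified by conventional methods and subcultured for purity. Broth microdilution per NCCLS in Sabouraud dextrose broth; compounds dissolved in DMSO and serially diluted; inoculum 10^3/mL. Controls: fungi without compound, medium only. Incubated 24 h at 37 °C. MIC is the lowest concentration with complete growth inhibition by unaided eye. Values are geometric means over isolates per species.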

[1] = system: Staphylococcus haemolyticus; test: Antibacterial activity against Staphylococcus haemolyticus after 18 to 22 hrs by broth microdilution method
Procedure, shortened: (§2)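 Broth microdilution per NCCLS in Mueller-Hinton II broth; isolates subcultured for purity. Compounds dissolved in DMSO, serial dilutions 256 to 0.5 µg/mL; inoculum 10^5/mL. Controls: organism without compound, medium only. Incubation 18 to 22 h at 35 °C. MIC is the lowest concentration giving complete growth inhibition, read by unaided eye.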

Proteus mirabilis = test: Antibacterial activity against Proteus mirabilis after 18 to 22 hrs by broth microdilution method; procedure, shortened: as §2
Enterobacter sp. = test: Antibacterial activity against Enterobacter sp. after 18 to 22 hrs by broth microdilution method; procedure, shortened: as §2
Escherichia coli = test: Antibacterial activity against Escherichia coli at after 18 to 22 hrs by broth microdilution method; procedure, shortened: as §2
Candida albicans = test: Antifungal activity against Candida albicans clinical isolate after 24 hrs by sabouraud dextrose broth based microdilution method; procedure, shortened: as §1
Klebsiella oxytoca = test: Antibacterial activity against Klebsiella oxytoca after 18 to 22 hrs by broth microdilution method; procedure, shortened: as §2
Staphylococcus aureus = test: Antibacterial activity against Staphylococcus aureus after 18 to 22 hrs by broth microdilution method; procedure, shortened: as §2
Nakaseomyces glabratus = test: Antifungal activity against Candida glabrata clinical isolate after 24 hrs by sabouraud dextrose broth based microdilution method; procedure, shortened: as §1
Enterococcus faecalis = test: Antibacterial activity against […] faecalis after 18 to 22 hrs by broth microdilution method; procedure, shortened: as §2
Staphylococcus warneri = test: Antibacterial activity against Staphylococcus warneri after 18 to 22 hrs by broth microdilution method; procedure, shortened: as §2
Candida tropicalis = test: Antifungal activity against Candida tropicalis clinical isolate after 24 hrs by sabouraud dextrose broth based microdilution method; procedure, shortened: as §1
Pichia kudriavzevii = test: Antifungal activity against Candida krusei clinical isolate after 24 hrs by sabouraud dextrose broth based microdilution method; procedure, shortened: as §1
Candida parapsilosis = test: Antifungal activity against Candida parapsilosis clinical isolate after 24 hrs by sabouraud dextrose broth based microdilution method; details: Lodderomyces parapsilosis; procedure, shortened: as §1

SMILES	MIC ([Candida] sake)	MIC (Proteus mirabilis)	MIC (Enterobacter sp.)	MIC (Escherichia coli)	MIC (Candida albicans)	MIC (Klebsiella oxytoca)	MIC (Staphylococcus aureus)	MIC (Nakaseomyces glabratus)	MIC (Enterococcus faecalis)	MIC (Staphylococcus warneri)	MIC (Candida tropicalis)	MIC (Pichia kudriavzevii)	MIC (Candida parapsilosis)	MIC [1]
CC1CC/C(=N\N=C2/SCC(=O)N2CN2C(=O)c3ccccc3C2=O)C1 (stereo not given)	16 µg/mL (≈ 43.2 µM)	> 256 µg/mL	> 256 µg/mL	> 256 µg/mL	2 µg/mL (≈ 5.4 µM)	> 256 µg/mL	> 256 µg/mL	32 µg/mL (≈ 86.4 µM)	> 256 µg/mL	> 256 µg/mL	8 µg/mL (≈ 21.6 µM)	16 µg/mL (≈ 43.2 µM)	8 µg/mL (≈ 21.6 µM)	> 256 µg/mL
CCCCC/C(C)=N/N=C1\SCC(=O)N1CN1C(=O)c2ccccc2C1=O	2 µg/mL (≈ 5.17 µM)	> 256 µg/mL	> 256 µg/mL	> 256 µg/mL	4 µg/mL (≈ 10.3 µM)	> 256 µg/mL	> 256 µg/mL	8 µg/mL (≈ 20.7 µM)	> 256 µg/mL	> 256 µg/mL	128 µg/mL (≈ 331 µM)	2 µg/mL (≈ 5.17 µM)	2 µg/mL (≈ 5.17 µM)	> 256 µg/mL
O=C1CS/C(=N\N=C\c2cccnc2)N1Cc1ccc([N+](=O)[O-])cc1	32 µg/mL (≈ 90 µM)	> 256 µg/mL	> 256 µg/mL	> 256 µg/mL	256 µg/mL (≈ 720 µM)	> 256 µg/mL	> 256 µg/mL	32 µg/mL (≈ 90 µM)	> 256 µg/mL	> 256 µg/mL	256 µg/mL (≈ 720 µM)	128 µg/mL (≈ 360 µM)	32 µg/mL (≈ 90 µM)	> 256 µg/mL
O=C1c2ccccc2C(=O)N1CN1C(=O)CS/C1=N\N=C\c1ccco1	2 µg/mL (≈ 5.43 µM)	> 256 µg/mL	> 256 µg/mL	> 256 µg/mL	2 µg/mL (≈ 5.43 µM)	> 256 µg/mL	> 256 µg/mL	8 µg/mL (≈ 21.7 µM)	> 256 µg/mL	> 256 µg/mL	8 µg/mL (≈ 21.7 µM)	4 µg/mL (≈ 10.9 µM)	2 µg/mL (≈ 5.43 µM)	> 256 µg/mL
C/C(=N\N=C1/SCC(=O)N1Cc1cccc2ccccc12)c1ccccc1	8 µg/mL (≈ 21.4 µM)	> 256 µg/mL	> 256 µg/mL	> 256 µg/mL	2 µg/mL (≈ 5.36 µM)	> 256 µg/mL	> 256 µg/mL	8 µg/mL (≈ 21.4 µM)	> 256 µg/mL	> 256 µg/mL	2 µg/mL (≈ 5.36 µM)	32 µg/mL (≈ 85.7 µM)	32 µg/mL (≈ 85.7 µM)	> 256 µg/mL
CCCCCC/C(C)=N/N=C1\SCC(=O)N1Cc1ccc([N+](=O)[O-])cc1	256 µg/mL (≈ 680 µM)	> 256 µg/mL	> 256 µg/mL	> 256 µg/mL	4 µg/mL (≈ 10.6 µM)	> 256 µg/mL	> 256 µg/mL	2 µg/mL (≈ 5.31 µM)	> 256 µg/mL	> 256 µg/mL	128 µg/mL (≈ 340 µM)	128 µg/mL (≈ 340 µM)	256 µg/mL (≈ 680 µM)	> 256 µg/mL

Now from value to compound, other results behind:

MIC ([Candida] sake)	MIC (Proteus mirabilis)	MIC (Enterobacter sp.)	MIC (Escherichia coli)	MIC (Candida albicans)	MIC (Klebsiella oxytoca)	MIC (Staphylococcus aureus)	MIC (Nakaseomyces glabratus)	MIC (Enterococcus faecalis)	MIC (Staphylococcus warneri)	MIC (Candida tropicalis)	MIC (Pichia kudriavzevii)	MIC (Candida parapsilosis)	SMILES	MIC [1]
32 µg/mL (≈ 88.8 µM)	> 256 µg/mL	> 256 µg/mL	> 256 µg/mL	4 µg/mL (≈ 11.1 µM)	> 256 µg/mL	> 256 µg/mL	8 µg/mL (≈ 22.2 µM)	> 256 µg/mL	> 256 µg/mL	8 µg/mL (≈ 22.2 µM)	32 µg/mL (≈ 88.8 µM)	32 µg/mL (≈ 88.8 µM)	O=C1CS/C(=N\N=C\c2cccnc2)N1Cc1cccc2ccccc12	> 256 µg/mL
4 µg/mL (≈ 10.9 µM)	> 256 µg/mL	> 256 µg/mL	> 256 µg/mL	8 µg/mL (≈ 21.9 µM)	> 256 µg/mL	> 256 µg/mL	16 µg/mL (≈ 43.8 µM)	> 256 µg/mL	> 256 µg/mL	8 µg/mL (≈ 21.9 µM)	4 µg/mL (≈ 10.9 µM)	4 µg/mL (≈ 10.9 µM)	O=C1CS/C(=N\N=C2CCCCCC2)N1Cc1cccc2ccccc12	> 256 µg/mL
4 µg/mL (≈ 11 µM)	> 256 µg/mL	> 256 µg/mL	> 256 µg/mL	32 µg/mL (≈ 88 µM)	> 256 µg/mL	> 256 µg/mL	32 µg/mL (≈ 88 µM)	> 256 µg/mL	> 256 µg/mL	128 µg/mL (≈ 352 µM)	4 µg/mL (≈ 11 µM)	4 µg/mL (≈ 11 µM)	C/C(=N\N=C1/SCC(=O)N1Cc1cccc2ccccc12)c1ccco1	> 256 µg/mL
256 µg/mL (≈ 759 µM)	> 256 µg/mL	> 256 µg/mL	> 256 µg/mL	2 µg/mL (≈ 5.93 µM)	> 256 µg/mL	> 256 µg/mL	16 µg/mL (≈ 47.4 µM)	> 256 µg/mL	> 256 µg/mL	8 µg/mL (≈ 23.7 µM)	16 µg/mL (≈ 47.4 µM)	128 µg/mL (≈ 379 µM)	O=C1CS/C(=N\N=C2CCCC2)N1Cc1cccc2ccccc12	> 256 µg/mL
